Apaf1 inhib – human Apaf-1 inhibition. O14727. reconstituted apoptosome caspase-3 activity, DEVD-Rh110 fluorescence. inhibition, % at 20 µM. hit rate 0.71% among 330,000; active = inhibition of at least 40% at 20 µM;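 also: plate controls were DMSO wells for no effect and DEVD-CHO caspase inhibitor wells for full effect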
Target sequence (O14727 whole entry, looked up): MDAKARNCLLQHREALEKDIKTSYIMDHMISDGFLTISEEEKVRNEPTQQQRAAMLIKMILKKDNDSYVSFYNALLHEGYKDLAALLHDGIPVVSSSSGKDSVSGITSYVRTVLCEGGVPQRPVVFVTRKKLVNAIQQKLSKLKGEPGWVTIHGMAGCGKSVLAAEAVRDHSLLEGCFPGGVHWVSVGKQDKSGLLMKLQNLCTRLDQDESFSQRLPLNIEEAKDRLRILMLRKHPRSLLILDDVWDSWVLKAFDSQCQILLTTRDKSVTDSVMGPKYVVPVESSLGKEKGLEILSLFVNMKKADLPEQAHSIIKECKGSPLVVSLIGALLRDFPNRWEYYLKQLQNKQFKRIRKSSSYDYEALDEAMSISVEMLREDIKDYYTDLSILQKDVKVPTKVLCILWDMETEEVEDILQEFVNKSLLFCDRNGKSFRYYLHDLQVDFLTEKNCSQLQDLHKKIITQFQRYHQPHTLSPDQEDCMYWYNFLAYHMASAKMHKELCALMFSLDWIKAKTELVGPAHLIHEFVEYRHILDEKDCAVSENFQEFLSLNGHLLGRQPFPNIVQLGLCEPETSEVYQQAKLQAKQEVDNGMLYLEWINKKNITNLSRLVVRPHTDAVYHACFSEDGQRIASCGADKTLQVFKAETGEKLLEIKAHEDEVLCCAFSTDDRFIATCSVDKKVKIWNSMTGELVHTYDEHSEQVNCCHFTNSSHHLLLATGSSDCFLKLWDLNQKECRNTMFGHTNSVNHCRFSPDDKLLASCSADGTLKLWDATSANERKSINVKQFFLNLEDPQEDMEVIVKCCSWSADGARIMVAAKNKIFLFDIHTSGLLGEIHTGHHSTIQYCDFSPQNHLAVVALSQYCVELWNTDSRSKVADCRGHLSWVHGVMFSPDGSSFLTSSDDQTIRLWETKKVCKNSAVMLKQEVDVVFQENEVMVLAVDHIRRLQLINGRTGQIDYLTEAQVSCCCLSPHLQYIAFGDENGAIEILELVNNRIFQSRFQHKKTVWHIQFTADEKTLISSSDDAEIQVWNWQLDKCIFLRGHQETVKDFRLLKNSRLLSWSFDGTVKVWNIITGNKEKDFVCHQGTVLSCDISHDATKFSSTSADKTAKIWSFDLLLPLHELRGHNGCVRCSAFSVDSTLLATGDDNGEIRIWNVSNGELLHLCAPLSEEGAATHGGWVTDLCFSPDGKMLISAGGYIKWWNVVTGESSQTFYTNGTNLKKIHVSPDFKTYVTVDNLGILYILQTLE
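detection = Rh110 fluorescence intensity | test system = biochemical Apaf-1 apoptosome reconstitution | also added = cytochrome c and DEVD-Rh110 substrate | schedule = 30 min plus 50 min, RT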
UPR XBP1 act – activators of adaptive arm of unfolded protein response (XBP1). CHO-XBP1 luciferase reporter, IRE1-XBP1 UPR activation, luminescence; percent of tunicamycin response, DMSO as zero. activation, % at 20 µM. hit rate 0.33% among 330,000. AID 463104;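 active = versus positive control, 20 µM dose yields 30% or more activation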;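 also: 100% = tunicamycin at 10 µg/mL and 0% = DMSO only wells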
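Material: CHO cell line with stable XBP1 luciferase reporter; buffer or medium: F12 medium containing 10% fetal bovine serum; compound: single point, 20 µM final compound, 1% DMSO; incubation: 6 h treatment, 37 °C; measured by: glow luminescence from Steady-Glo reagent; evaluation: activation, % of tunicamycin; control set: tunicamycin high, DMSO low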
Mdm2 MdmX PPI – inhibitors of human Mdm2/MdmX interaction | hit rate 3% among 330,000 | AID 485346 | SaOS-2 split-luciferase Mdm2/MdmX complementation, luminescence | inhibition, % at 8 µM | O15151+Q00987;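 active = inhibition of at least 50% at 8 µM in the primary screen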
UBC13 inh – inhibitors of human UBC13 polyubiquitin chain formation; AID 485273; P61088; TR-FRET; inhibition, % at 20 µM; hit rate 0.47% among 330,000; in the data active = inhibition above about 45%, passing the limit was not always enough
CHOP UPR activ – activators of apoptotic arm of unfolded protein response (CHOP) | CHO-CHOP luciferase reporter, UPR activation, luminescence; percent of tunicamycin response over DMSO baseline | activation, % at 10 µM | AID 449763 | hit rate 0.34% among 330,000;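 active = at 10 µM dose, activation of 40% or more, normalized to positive control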;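 also: 100% = tunicamycin at 10 µg/mL and 0% = DMSO alone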
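measured by = luciferase luminescence | assay system = CHO-CHOP cells, stable luciferase reporter of PERK-eIF2a-CHOP signalling | amount = 500 reporter cells seeded per well | timing = 6 h compound exposure at 37 °C after overnight seeding | controls = positive tunicamycin 10 µg/mL, negative DMSO alone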
Mdm2 MdmX conf – human Mdm2/MdmX binding inhibition, confirmed; shares compounds with Mdm2 MdmX PPI; luminescent assay; inhibition, % at 8 µM; hit rate 55% among 10,000; AID 489028; in the data active = inhibition above about 40%
FLuc counter – full-length luciferase inhibition in Mdm2/MdmX counter-screen; SaOS-2 full-length luciferase counterscreen, luminescence; shares compounds with Mdm2 MdmX PPI; AID 504607; hit rate 77% among 6,200; inhibition, % at 8 µM;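 active = mean inhibition at 8 µM reaching about 37%, which flags the compound as non-specific, limit read from the data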;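 also: p53-null SaOS-2 cells with luciferase driven by a doxycycline-inducible promoter; compound on cells about two nights before reading with doxycycline added after day one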
Apaf-1 inh conf – confirmation of Apaf-1 inhibitors. shares compounds with Apaf1 inhib. reconstituted apoptosome, caspase-3 DEVD-Rh110 fluorescence. inhibition, % at 20 µM. hit rate 25% among 1,800. AID 504614;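 active = mean inhibition of at least 40% at 20 µM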;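 also: plate controls were DMSO wells for no effect and DEVD-CHO caspase inhibitor control wells for full effect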
Rh110 quench – counter-screen for Apaf-1 inhibitors: fluorescence interference; shares compounds with Apaf1 inhib; activation (fluorescence interference), % at 20 µM; AID 504615; 1,800 tested, under 10 active; Rh110 fluorescence interference, quenched caspase reaction;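 active = signal rise of 40% or more at 20 µM, treated as a fluorescence artifact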
* hit, by the source's call; x = not tested or not shown. In the library only some 4.1% were active in any assay of this set; here they are far more common.

SMILES	Apaf1 inhib	UPR XBP1 act	Mdm2 MdmX PPI	UBC13 inh	CHOP UPR activ	Mdm2 MdmX conf	FLuc counter	others
Cc1ccc(NC(=O)c2[nH]cnc2C(=O)NN)cc1	6	2	-4	-7	0	x	x
O=C1CCc2ccc(OCCCCN3CCN(c4cccc(Cl)c4Cl)CC3)cc2N1	43*	-4	52*	35	1	14	x	Apaf-1 inh conf=18;Rh110 quench=8
O=C(O)c1c2c(nc3ccccc13)/C(=C/c1ccc(O)cc1)CC2	-2	-7	62*	2	-5	60*	106*
Cc1ccc(OCC(=O)N/N=C\c2c(C)[nH]n(-c3ccccc3)c2=O)c([N+](=O)[O-])c1	20	1	52*	-18	0	27	x
CCCCCc1ccc(OCCCC[n+]2ccc(C)cc2)c(CCCCC)c1	56*	5	96*	42	0	86*	55*	Apaf-1 inh conf=37;Rh110 quench=12
CC(C)C(=O)NC(c1cccs1)c1cc([N+](=O)[O-])c2cccnc2c1O (stereo unspecified)	68*	-2	68*	-68	2	70*	57*	Apaf-1 inh conf=35;Rh110 quench=5
COc1ccc(CC(=O)Nc2ccc(-c3nc4cc(C)ccc4o3)c(O)c2)cc1OC	42*	-2	92*	1	1	47*	115*	Apaf-1 inh conf=6;Rh110 quench=-3
Cc1ccc(-n2[nH]c(C)c(/C=N/NC(=O)c3ccc(O)cc3O)c2=O)cc1	11	2	50	-31	1	x	x
COc1cc(/C=C/C(=O)OCC(=O)c2ccc(S(=O)(=O)N3CCCCC3)cc2)cc(OC)c1OC	0	-3	56*	14	1	34	x
Cc1cccc(CN2C(=O)/C(=C\c3ccc(C(=O)NCCN4CCOCC4)cc3)Sc3ccccc32)c1	16	1	80*	27	8	61*	76*
Cc1cccc(NC(=O)CN2CCc3cc4c(cc3C2)OCCCO4)c1	12	-4	10	1	-2	x	x
O=C(c1cccc(C(F)(F)F)c1)C1CCCN(C(=O)CCCN2CCCC2=O)C1 (stereo unspecified)	-2	0	17	0	-1	x	x
CC1=CC(C)(C)N(S(=O)(=O)c2ccc(F)cc2)c2ccc(C)cc21	9	29	47	-4	-1	x	x
CCCCCc1cc(=O)oc2c(C(CCN3CCCC(C)C3)c3ccc(N(C)C)cc3)c(OC)cc(OC)c12 (stereo unspecified)	68*	22	96*	9	20	27	x	Apaf-1 inh conf=38;Rh110 quench=10
CSCCC(NC(=O)OC(C)(C)C)C(=O)NC(C(=O)NC(CC(C)C)C(N)=O)C(C)C (stereo unspecified)	2	1	-1	6	0	x	x
COc1cccc(CNC(=O)CCc2ccc(OC)c(OC)c2)c1	1	-3	6	-6	0	x	x
COc1cccc(-c2sc3ccc(OC)cc3c2C#CC2(O)CCCCC2)c1	23	-2	21	17	0	x	x
CCN1C(=O)[C@@H]2[C@@H](c3ccc(-c4ccc(Cl)c(Cl)c4)cc3)N3CCC[C@@]3(C(=O)OC)[C@@H]2C1=O	30	0	36	-5	-1	x	x
CC1(C)NC(=O)NC2(C)NC(=O)NC(C)(C)C12 (stereo unspecified)	-2	0	-11	-4	8	x	x
CCOC(=O)Cc1csc(NC(=O)c2ccc(C)c(S(=O)(=O)N3CCOCC3)c2)n1	5	-3	30	-12	-1	x	x
CCC(=O)NC1=C(Cl)C(=O)C(NC(=O)CC)=C(Cl)C1=O	71*	-13	58*	-41	8	44*	7	Apaf-1 inh conf=11;Rh110 quench=1
CN(Cc1ccc(Cl)c(Cl)c1)C(=O)C1CSC2(C)CCC(=O)N12 (stereo unspecified)	-3	-2	-4	15	2	x	x
Cc1cc(C)c(C#N)c(SCC(=O)c2ccc(Cl)cc2Cl)n1	12	2	74*	10	0	73*	70*
CCOC(=O)c1cnc(Nc2nc3ccccc3o2)nc1CSc1nnc(C)s1	24	2	45	-24	3	x	x
Cc1cccc2sc(N(CCCN(C)C)C(=O)c3ccc(S(=O)(=O)N4CCc5ccccc5C4)cc3)nc12	63*	24	64*	39	36	24	x	Apaf-1 inh conf=25;Rh110 quench=-6
SMILES	Apaf1 inhib	UPR XBP1 act	Mdm2 MdmX PPI	UBC13 inh	CHOP UPR activ	Mdm2 MdmX conf	FLuc counter	others
Cc1ccc(-n2c(O)c(/C=N/Nc3ccc(S(=O)(=O)N4CCOCC4)cc3[N+](=O)[O-])c3ccccc3c2=O)c(C)c1	51*	-3	55*	-60	0	26	x	Apaf-1 inh conf=31;Rh110 quench=6
CNc1nc(NC#N)nc(SC)n1	-26	2	5	22	-1	x	x
Oc1ccccc1/C=N/Nc1nccnc1Cl	-3	0	71*	-15	-1	65*	31
COc1ccc(Nc2nc(N)nc(CCl)n2)cc1	6	-3	87*	-6	12	87*	52*
CCN(CC)c1ccc(-c2nn3c(-c4n[nH]c5c4CCC5)nnc3s2)cc1	32	30	51*	-6	1	59*	102*
CCOCCc1c(O)nc(SCCOc2ccc(C)c(C)c2)[nH]c1=O	-23	-2	-21	5	-1	x	x
COc1ccc(C)cc1S(=O)(=O)n1c([N+](=O)[O-])cnc1C	-4	-2	11	0	1	x	x
COc1ccc(CCN2C(=O)c3[nH]nc(-c4ccccc4O)c3C2c2cccc(Cl)c2)cc1 (stereo unspecified)	41*	6	76*	-7	2	57*	74*	Apaf-1 inh conf=10;Rh110 quench=13
O=C1/C(=N\S(=O)(=O)c2cccs2)C([n+]2ccc(CCCc3ccccc3)cc2)=C([O-])c2ccccc21	46*	-8	83*	-90	17	52*	41*	Apaf-1 inh conf=13;Rh110 quench=-6
COc1ccc(NC(=S)N2CCC(NC(=O)c3ccco3)CC2)cc1	1	2	-14	0	1	x	x
Cc1ccc(NC(=O)CNC(=O)C2CCCCC2)nc1	-1	1	20	-5	1	x	x
CCCCc1cc(=O)oc2cc(OCC(=O)NCCN3CCOCC3)c(Cl)cc12	61*	1	19	0	-1	x	x	Apaf-1 inh conf=11;Rh110 quench=6
CCN1CCN(c2ccc(S(=O)(=O)N3CCCCC3)cc2NC(=O)/C=C/c2ccc(F)cc2)CC1	22	-4	53*	7	4	45*	87*
O=C1CCNc2cc3ccccc3cc21	62*	1	65*	-40	1	61*	49*	Apaf-1 inh conf=20;Rh110 quench=11

Screens (PubChem BioAssay)
